Measured values reported in ChEMBL document CHEMBL1142209, “Inhibition of Plasmodium falciparum choline kinase by hexadecyltrimethylammonium bromide: a possible antimalarial mechanism” (Antimicrob Agents Chemother, 2007).

Experiments:
Plasmodium falciparum [1] = test: Inhibition of Plasmodium falciparum choline kinase at 150 uM in presence of 250 uM ATP
Plasmodium falciparum [2] = test: Inhibition of Plasmodium falciparum choline kinase at 50 uM in presence of 250 uM ATP
Plasmodium falciparum [3] = test: Inhibition of Plasmodium falciparum choline kinase at 50 uM in presence of 100 uM ATP
Plasmodium falciparum [4] = test: Inhibition of Plasmodium falciparum choline kinase at 150 uM in presence of 100 uM ATP
Plasmodium yoelii [5] = test: Antimalarial activity against intraperitoneal inoculated Plasmodium yoelii N67 in Swiss mice (Mus musculus) at 5 mg/kg intraperitoneal dose on day 4; format: functional, organism-based; parameters: dose 5 mg/kg; settings: N-67
Outline: (§1)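 P. yoelii N-67 in Swiss mice (22 ± 2 g, five per group), 1 × 10^5 parasitized RBC i.p. on day 0. Aqueous suspension given i.p. (0.20 ml) from 6 h post-inoculation, days 0–3. Day-4 parasitemia from Giemsa smears; % suppression = [(C − T)/C] × 100 on group means vs vehicle.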

Plasmodium falciparum [6] = test: Inhibition of Plasmodium falciparum NF54 trophozoite at 10 uM; format: functional, organism-based
Outline: (§2)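 Sorbitol-synchronized NF-54 at 0.5% ring parasitemia, 1% hematocrit. Rings (0 h), trophozoites (24 h) or schizonts (36 h) exposed 8 h in CRPMI, then washed out. [3H]hypoxanthine (0.7 μCi/well) added at 24, 48 or 60 h respectively; harvest at 72 h and scintillation count. Read against stage-matched DMSO control; three experiments in triplicate.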

Plasmodium yoelii [7] = test: Antimalarial activity against intraperitoneal inoculated Plasmodium yoelii N67 in Swiss mice (Mus musculus) at 20 mg/kg intraperitoneal dose on day 4; format: functional, organism-based; parameters: dose 20 mg/kg; settings: N-67; outline: as §1
Plasmodium falciparum [8] = test: Inhibition of Plasmodium falciparum choline kinase
Outline: (§3)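 Purified recombinant PfCK (5 μg; Ni-NTA affinity plus gel filtration) incubated at 37°C for 45 min in 100 mM Tris-Cl pH 8.8, 5 mM ATP, 6 mM MgCl2, 250 μM [methyl-14C]choline (5.6 mCi/mmol). Stopped with Dowex-50W slurry; [14C]phosphocholine in supernatant counted by scintillation. DMSO control = 100%. Three experiments in triplicate.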

Plasmodium yoelii [9] = test: Antimalarial activity against intraperitoneal inoculated Plasmodium yoelii N67 in Swiss mice (Mus musculus) at 10 mg/kg intraperitoneal dose on day 4; format: functional, organism-based; parameters: dose 10 mg/kg; settings: N-67; outline: as §1
Plasmodium falciparum [10] = test: Inhibition of phosphatidylcholine biosynthesis in Plasmodium falciparum NF54 as [methlyl-14C]choline uptake; format: functional, organism-based
Outline: (§4)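 NF-54 culture (15% parasitemia, 5% hematocrit) treated 1 h at 37°C (90% N2, 5% CO2) and washed. Labelled 4 h with 40 μM [methyl-14C]choline (5.6 mCi/mmol). Cells lysed in 5% TCA with freeze-thaw; phosphatidylcholine counted in pellet. Ether-extracted supernatant split on Dowex-50W: phosphocholine unbound, free choline eluted with 1 N HCl. Compared with DMSO control.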

Plasmodium yoelii [11] = test: Antimalarial activity at day 4 against intravenously inoculated Plasmodium yoelii N67 in Swiss mice (Mus musculus) at 20 mg/kg intraperitoneal dose; format: functional, organism-based; parameters: dose 20 mg/kg; settings: N-67
Outline: (§5)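 P. yoelii N-67 in Swiss mice (22 ± 2 g, five per group), 1 × 10^4 parasitized RBC i.v. on day 0. Aqueous suspension given i.p. (0.20 ml) from 6 h post-inoculation, days 0–3. Day-4 parasitemia from Giemsa smears; % suppression = [(C − T)/C] × 100 on group means vs vehicle.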

Plasmodium yoelii [12] = test: Antimalarial activity against intravenously inoculated Plasmodium yoelii N67 in Swiss mice (Mus musculus) at 10 mg/kg intraperitoneal dose on day 4; format: functional, organism-based; parameters: dose 10 mg/kg; settings: N-67; outline: as §5
Plasmodium falciparum [13] = test: Inhibition of choline kinase in Plasmodium falciparum NF54 assessed as incorporation of [methlyl-14C]choline into phosphocholine at 10 uM; outline: as §4
Plasmodium falciparum [14] = test: Inhibition of phosphocholine biosynthesis in Plasmodium falciparum NF54 as intracellular free choline at 10 uM; format: functional, organism-based; outline: as §4
Plasmodium falciparum [15] = test: Inhibition of Plasmodium falciparum NF54 as [3H]hypoxanthine uptake at 10 uM; format: functional, organism-based
Outline: (§6)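 Asynchronous P. falciparum NF-54 in human B+ erythrocytes (1% hematocrit, 0.5–0.7% parasitemia) exposed to compound (DMSO stock diluted in RPMI) for 48 h. Then washed and pulsed 48 h with [3H]hypoxanthine 0.7 μCi/well. Harvested on glass-fibre filters and counted by scintillation. % inhibition vs DMSO control; three experiments in triplicate.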

Plasmodium falciparum [16] = test: Inhibition of Plasmodium falciparum NF54 ring stage at 30 uM; format: functional, organism-based; outline: as §2
Plasmodium falciparum [17] = test: Inhibition of Plasmodium falciparum choline kinase at 100 uM; outline: as §3
Plasmodium falciparum [18] = test: Growth inhibition of schizont Plasmodium falciparum NF54 at 10 uM; format: functional, organism-based; outline: as §2
Plasmodium yoelii [19] = test: Antimalarial activity against intravenously inoculated Plasmodium yoelii N67 in Swiss mice (Mus musculus) at 5 mg/kg intraperitoneal dose on day 4; format: functional, organism-based; parameters: dose 5 mg/kg; settings: N-67; outline: as §5
Plasmodium falciparum [20] = test: Inhibition of Plasmodium falciparum NF54 as [3H]hypoxanthine uptake at 20 uM; format: functional, organism-based; outline: as §6

Molecule	inhibition (Plasmodium falciparum [1])	inhibition (Plasmodium falciparum [2])	inhibition (Plasmodium falciparum [3])	inhibition (Plasmodium falciparum [4])	Activity (Plasmodium yoelii [5])	inhibition (Plasmodium falciparum [6])	Activity (Plasmodium yoelii [7])	Activity (Plasmodium falciparum [8])	Activity (Plasmodium yoelii [9])	Activity (Plasmodium falciparum [10])	Activity (Plasmodium yoelii [11])	Activity (Plasmodium yoelii [12])	inhibition (Plasmodium falciparum [13])	inhibition (Plasmodium falciparum [14])	inhibition (Plasmodium falciparum [15])	inhibition (Plasmodium falciparum [16])	inhibition (Plasmodium falciparum [17])	inhibition (Plasmodium falciparum [18])	Activity (Plasmodium yoelii [19])	inhibition (Plasmodium falciparum [20])
C[N+]1(C)CCOC(O)(c2ccc(-c3ccc(C4(O)C[N+](C)(C)CCO4)cc3)cc2)C1 (stereo unspecified)	18%	16%	16%	18%																
hexadecyltrimethylammonium bromide			60%		36.8%	62%	77.2%	Dose-dependent effect	52.4%	Dose-dependent effect	83.7%	64.2%	57%	42%	62%	33.3%	60%	51%	48.7%	81%
